Compounds with a hit are over-represented: about 5.7% of the library has one in this group of screens.
Mdm2-MdmX inh: inhibitors of human Mdm2/MdmX interaction; O15151+Q00987; SaOS-2 split-luciferase Mdm2/MdmX complementation, luminescence; inhibition, % at 8 µM; 330,000 tested, 3% active; AID 485346;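 active means inhibition of at least 50% at 8 µM in the primary screen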
Target sequence (O15151 whole entry, looked up): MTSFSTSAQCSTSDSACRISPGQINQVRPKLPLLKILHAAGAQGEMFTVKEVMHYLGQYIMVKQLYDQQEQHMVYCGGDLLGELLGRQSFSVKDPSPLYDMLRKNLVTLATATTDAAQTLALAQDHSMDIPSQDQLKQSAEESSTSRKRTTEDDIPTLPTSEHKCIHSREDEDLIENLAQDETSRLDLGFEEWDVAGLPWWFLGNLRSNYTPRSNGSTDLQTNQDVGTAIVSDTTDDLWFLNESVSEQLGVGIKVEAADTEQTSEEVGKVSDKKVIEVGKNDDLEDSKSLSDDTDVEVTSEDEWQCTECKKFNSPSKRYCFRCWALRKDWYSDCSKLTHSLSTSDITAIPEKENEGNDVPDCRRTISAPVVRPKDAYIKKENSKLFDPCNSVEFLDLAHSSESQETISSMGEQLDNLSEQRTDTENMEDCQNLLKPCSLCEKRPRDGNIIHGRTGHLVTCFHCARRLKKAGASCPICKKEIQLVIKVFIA
Target sequence (Q00987 whole entry, looked up): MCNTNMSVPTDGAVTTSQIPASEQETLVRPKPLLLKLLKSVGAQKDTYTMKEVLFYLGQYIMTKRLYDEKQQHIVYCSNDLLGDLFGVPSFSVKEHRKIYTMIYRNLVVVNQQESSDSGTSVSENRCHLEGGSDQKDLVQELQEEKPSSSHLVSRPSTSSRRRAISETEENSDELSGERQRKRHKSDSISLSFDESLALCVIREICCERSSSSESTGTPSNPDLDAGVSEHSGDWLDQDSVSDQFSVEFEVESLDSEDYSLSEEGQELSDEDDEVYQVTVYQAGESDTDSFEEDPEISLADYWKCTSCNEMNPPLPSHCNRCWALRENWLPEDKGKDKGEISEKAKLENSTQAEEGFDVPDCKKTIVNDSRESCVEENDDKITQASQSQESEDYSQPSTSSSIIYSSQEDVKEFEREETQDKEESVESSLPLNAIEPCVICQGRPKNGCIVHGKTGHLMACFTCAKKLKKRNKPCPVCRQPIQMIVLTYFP
SKKanGAS inh: inhibitors of SKKanGAS S. pyogenes growth in kanamycin (SK-promoter or general growth effect). BacTiter-Glo, 6 h. inhibition, % at 7.5 µM. AID 1662. 300,000 tested, 1.3% active;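 active means mean replicate score, as percent of positive control median, at least 50; inconclusive means mean below 50 but one replicate at or above 50; inactive means mean and every replicate below 50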;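 further: strain carries kanamycin resistance gene driven by streptokinase promoter and grows in 40 µg/ml kanamycin; loss of luminescence reflects streptokinase promoter inhibition or plain growth inhibition; 0% = median of DMSO wells and 100% = positive control at its reference dose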
Beta cell apopt: blocks beta cell apoptosis. INS-1E cytokine-induced death, ATP luminescence, 48 h; percent of positive-control rescue, neutral wells zero. protection from apoptosis, % (no concentration beside the values). 300,000 tested, 0.8% active. AID 435005;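 active means Every replicate reaches about 75%, or at least half do and their mean reaches it too, limit read from the data; inconclusive means At least half of replicates reach the limit but their mean does not; inactive means Under half of replicates reach the limit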;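 further: 0% = cytokine-treated negative control wells and 100% = positive control rescue; higher means more ATP so stronger rescue from cytokine killing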
Calb FLC: C. albicans growth modulation with fluconazole. C. albicans CaCi-2 (fluconazole-resistant clinical isolate) + fluconazole, Alamar Blue growth, 48 h. growth inhibition, % (concentration not given with the values). 300,000 tested, 0.57% active. AID 1979;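 active means growth inhibition above about 58% in most replicates, limit read from the data, passing the limit was not always enough; inconclusive means exactly half the replicates above a set limit; inactive means most replicates below a set limit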;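 further: all wells also contain fluconazole at 8 µg/ml as a sub-toxic cotreatment; 0% = median of DMSO wells and 100% = median of geldanamycin control wells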
T cruzi repl: T. cruzi replication inhibition; inhibition, % (concentration not given with the values); T. cruzi beta-gal in NIH3T3, luminescence, 90 h; AID 1885; 300,000 tested, 1.4% active;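 active means mean inhibition across valid replicates above about 55%, limit read from the data; inconclusive means mean below that limit but half or more replicates reach it; inactive means mean below it, under half of replicates reach it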;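 further: signal also drops with host cell toxicity which is not excluded here; 0% = plate median of DMSO wells and 100% = zero luminescence signal; higher percent means less beta-gal luminescence so fewer parasites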
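System: mouse NIH/3T3 fibroblasts infected with β-gal-expressing T. cruzi Tulahuen C4 / Input: NIH/3T3 cells, 5,000 per well / Buffer or medium: Low-serum DMEM with 2% FBS / Probe or stimulus: 5000 reporter trypomastigotes per well / Schedule: ≥90 h infection period, 3 h prior cell attachment / Measured by: GalScreen luminescence, 60 min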
CSC inhib: cancer stem cell inhibition. inhibition, % at 7.5 µM. AID 2717. cancer stem cell-like cells viability, luminescence. 300,000 tested, 1.1% active; in the data active means inhibition above about 75%; inconclusive means no clear call, values can overlap the other calls; tested in HMLE shEcad cells
Mdm2-MdmX conf: confirmation of human Mdm2/MdmX interaction inhibitors. shares compounds with Mdm2-MdmX inh. Mdm2-MdmX binding, luminescent assay. inhibition, % at 8 µM. 10,000 tested, 55% active. AID 489028; in the data active means inhibition above about 40%
FLuc counter: counter-screen for Mdm2/MdmX inhibitors: full-length luciferase; shares compounds with Mdm2-MdmX inh; SaOS-2 full-length luciferase counterscreen, luminescence; inhibition, % at 8 µM; 6,200 tested, 77% active; AID 504607;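 active means mean inhibition at 8 µM reaching about 37%, which flags the compound as non-specific, limit read from the data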;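 further: p53-null SaOS-2 cells with luciferase driven by a doxycycline-inducible promoter; compound on cells about two nights before reading with doxycycline added after day one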
* = called active by the depositor; ? = inconclusive; / = no result shown.

SMILES	Mdm2-MdmX inh	SKKanGAS inh	Beta cell apopt	Calb FLC	T cruzi repl	CSC inhib	Mdm2-MdmX conf	FLuc counter
FC(F)(F)c1ccccc1CN1CCCC(N2CCN(c3ccccc3)CC2)C1 (stereo not drawn)	-10	1	-2	-8	45	6	/	/
Cc1ccc(NC(=O)Nc2ccnc(-c3cccnc3)n2)cc1	76*	7	-19	-9	-3	30	71*	68*
CCOC(=O)C1(Cc2ccccc2C(F)(F)F)CCN(C2CCN(C(C)C)CC2)CC1	73*	2	9	-9	/	23	59*	54*
O=C(NC(NC(=S)Nc1ccc(Cl)c(Cl)c1)C(Cl)(Cl)Cl)c1ccco1 (stereo not drawn)	59*	74*	10	-4	4	66	40	74*
COc1cc([N+](=O)[O-])cc(/C=N/NC(=O)c2cccnc2)c1O	55*	88*	-8	9	-14	-4	52*	51*
COc1ccc2[nH]c3c(c2c1)CCNC3C1CC=C(C)CC1 (stereo not drawn)	67*	-3	21	-3	17	-4	61*	57*
COc1cc(OC)c(NC(=O)CN(C)S(=O)(=O)c2ccc(-c3ccc(=O)[nH]n3)s2)cc1Cl	9	7	-4	-2	3	-5	/	/
CN1C(=O)C(C)(C)c2cc(S(=O)(=O)N3CCC(C(=O)Nc4ccc(Cl)cc4)CC3)ccc21	12	-3	-6	8	37	17	/	/
CCOc1ccc2c(c1)sc(N)[n+]2Cc1cc(C)cc2cccnc12	58*	5	63	1	-18	-6	65*	60*
O=C(NCC(c1cccs1)N1CCOCC1)c1ccccc1NS(=O)(=O)c1cc([N+](=O)[O-])ccc1Cl (stereo not drawn)	11	12	21	-7	-9	17	/	/
Cc1ccccc1C(=O)O/N=C/c1c(N2CCOCC2)n(C)c2ccccc12	53*	6	63	107*	49	-4	37	/
COc1cccc(CSc2nc3ccccc3cc2C=O)c1	68*	13	10	-2	2	-15	64*	61*
Cn1c2c(c(=O)n(C)c1=O)C(C(F)(F)F)(C(F)(F)F)N=C(c1ccc(Cl)cc1)N2	94*	15	139*	84*	24	/	90*	52*
Cc1cc(NC(=O)c2ccccc2)nc2c1c(=O)oc1ccccc12	3	-1	1	18	11	12	/	/
COc1ccccc1/C=N/NC(=O)c1nnn(-c2nonc2N)c1-c1cccs1	4	39	-11	-4	5	-11	/	/
CC(NC(=O)CNC(=O)c1ccco1)c1ccccc1 (stereo not drawn)	16	-1	1	-3	12	-1	/	/
COc1ccc(-c2cn[nH]c2-c2ccc(OC)cc2O)cc1	71*	12	-27	8	-5	-6	62*	32
CC(C)(C)c1ccc(OCCCC(=O)NNC(=O)c2ccccc2O)cc1	58*	2	/	81*	28	32	66*	45*
CCOC(=O)c1ccc(NC(=O)COc2ccccc2CNCCc2ccccc2)cc1	63*	-1	22	-3	51	-6	16	/
COc1ccc(COC(=O)c2cc([N+](=O)[O-])ccc2N2CCOCC2)cc1F	72*	1	51	7	43	60	78*	125*
Cc1ccc(CN2C(=O)CSC2c2ccccc2F)cc1 (stereo not drawn)	10	1	-1	5	12	-3	/	/
N#C/C(=N\Nc1cccc(C(F)(F)F)c1)C(=O)c1ccsc1	78*	33	47	23	-12	52	63*	67*
CC1(C)Cc2c(ccc3ccccc23)C(=O)N1	52*	-5	/	29	13	-12	54*	55*
COc1cccc(/C=N/n2c(C3CCCCC3)n[nH]c2=S)c1OC	-21	5	-3	2	5	-13	/	/
CC1CN(C(=O)CCNC(=O)c2ccc(Br)cc2)CC(C)O1 (stereo not drawn)	14	-5	-4	/	1	1	/	/
SMILES	Mdm2-MdmX inh	SKKanGAS inh	Beta cell apopt	Calb FLC	T cruzi repl	CSC inhib	Mdm2-MdmX conf	FLuc counter
Cn1c(SCC(=O)NC2CCCC2)nnc1-c1ccco1	8	-1	-1	-1	-15	-8	/	/
CN=C1N(C)C[C@@H]2[C@@H]3C(=O)N(C)C(=O)[C@@H]3[C@](C)(C(=O)OC)N12	13	/	/	/	/	/	/	/
CC1(C)C(=O)N(c2ccccc2)C1c1ccccc1O (stereo not drawn)	59*	-1	-3	13	-3	?	46*	75*
COCC(=O)N/N=C/c1c(C)[nH]n(-c2ccccc2)c1=O	14	12	/	-4	-16	-11	/	/
C=CCn1c(=NC(=O)c2ccc(S(=O)(=O)N3CCc4ccccc4C3)cc2)sc2cc(S(N)(=O)=O)ccc21	14	15	26	?	27	/	/	/
CS(=O)(=O)c1ccccc1C(=O)Nc1ccc(-c2nc3ccccc3[nH]2)cc1	-58	1	-3	-3	-13	-3	/	/
Cc1c(NC(=S)NC(=O)c2sc3ccccc3c2Cl)cccc1C(=O)O	-30	16	-3	23	1	-6	/	/
CC(C)(C)n1nnnc1C(c1ccc(F)cc1)N(Cc1ccc(F)cc1)Cc1ccco1 (stereo not drawn)	61*	4	77*	14	34	24	34	/
CCn1nc(C(=O)N[C@@H](CCSC)c2nc3ccccc3[nH]2)c2ccccc2c1=O	23	0	11	-4	0	-14	/	/
c1ccc(-c2ccc(-c3nc(-c4ccccn4)no3)cc2)cc1	97*	18	70	25	8	-10	89*	23
O=C(CN1CCSCC1)N/N=C/c1ccc(F)c(F)c1	15	2	0	-3	-5	-6	/	/
Oc1c(C(c2ccccc2Cl)N2CCCC2)ccc2cccnc12 (stereo not drawn)	69*	76*	92*	105*	84*	-8	63*	31
COc1cc([C@@H]2c3cc4c(cc3[C@@H](O)[C@H]3COC(=O)[C@H]23)OCO4)cc(OC)c1O[Si](C)(C)C(C)(C)C	71*	40	1	6	17	127*	37	81*
CCOC(=O)C(CC)/C(C)=N\NC(=O)c1ccccc1O (stereo not drawn)	68*	-3	33	?	6	41	50*	77*
CCC(C)NC(=O)/C=C1\Sc2ccccc2NC1=O (stereo not drawn)	-4	-5	-2	6	-10	-1	/	/

Source: PubChem BioAssay (several laboratories)
